Experiments:
[1] = Solubility in aqueous media Ringer's buffer,pH7.4; format: physicochemical; conditions: pH 7.4
[2] = Solubility in aqueous media urine, pH 5.1; format: physicochemical; conditions: read-out: S
[3] = Solubility in aqueous media urine, pH 5.7; format: physicochemical; conditions: read-out: S
[4] = Solubility in aqueous media urine, pH 6.3; format: physicochemical; conditions: read-out: S
[5] = Solubility in aqueous media urine, pH 7.0; format: physicochemical; conditions: read-out: S
[6] = Solubility in aqueous media 0.15 N phosphate, pH 5.6; format: physicochemical; conditions: read-out: S
[7] = Solubility in aqueous media 0.15Nacetate, pH 6.1; format: physicochemical; conditions: 0.15 N acetate, read-out: S
[8] = Solubility in aqueous media 0.1 N chloride, pH 6.5; format: physicochemical; conditions: read-out: S
Acinetobacter sp. = experiment: In vitro activity against Acinetobacter sp.(CMX 669).; format: functional
Outline: (§1)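 MIC determined by agar dilution on brain-heart infusion agar under aerobic conditions.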

Enterococcus faecium = experiment: In vitro activity against Enterococcus faecium (ATCC 8043).; format: functional; outline: as §1
Escherichia coli [9] = experiment: In vitro activity against Escherichia coli (DC-2); format: functional
Outline: (§2)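 MIC for aerobic bacteria, measured on brain-heart infusion agar.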

Escherichia coli [10] = experiment: In vitro activity against Escherichia coli (H560); format: functional; outline: as §2
Escherichia coli [11] = experiment: In vitro activity against Escherichia coli (KNK437); format: functional; outline: as §2
Escherichia coli [12] = experiment: In vitro activity against Escherichia coli (SS).; format: functional; outline: as §2
Escherichia coli [13] = experiment: In vitro activity against Escherichia coli Juhl; format: functional; outline: as §2
Klebsiella aerogenes = experiment: In vitro activity againsT Enterobacter aerogenes (ATCC 13048).; format: functional; outline: as §1
Klebsiella pneumoniae = experiment: In vitro activity against Klebsiella pneumoniae (ATCC 8045).; format: functional; outline: as §1
Micrococcus luteus [14] = experiment: In vitro activity against Micrococcus luteus (ATCC 4698); format: functional; outline: as §1
Micrococcus luteus [15] = experiment: In vitro activity against Micrococcus luteus (ATCC 9341); format: functional; outline: as §1
Mus musculus [16] = experiment: In vivo activity against Escherichia coli Juhl(100X LD50), when administered po( each compound tested at 3 doses with 10 animals); format: functional
Outline: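 Mice were challenged intraperitoneally with the organism. The compound was given orally as a total dose split into equal portions at 1 and 5 h post-infection. Three doses were used, with 10 animals per dose.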

Mus musculus [17] = experiment: In vivo activity against Escherichia coli Juhl(100X LD50), when administered sc( each compound tested at 3 doses with 10 animals); format: functional
Outline: (§3)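 Mice were challenged intraperitoneally with the organism. The compound was given subcutaneously as a total dose split into equal portions at 1 and 5 h post-infection. Three doses were used, with 10 animals per dose.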

Mus musculus [18] = experiment: In vivo activity against Pseudomonas aeruginosa A5007 (100X LD50), administered sc ( each compound tested at 3 doses with 10 animals); format: functional; outline: as §3
Mus musculus [19] = experiment: In vivo activity against Pseudomonas aeruginosa A5007 (100X LD50), administered sc( each compound tested at 3 doses with 10 animals); format: functional; outline: as §3
Providencia stuartii = experiment: In vitro activity against Providencia stuartii (CMX 640); format: functional; outline: as §1
Pseudomonas aeruginosa [20] = experiment: In vitro activity against Pseudomonas aeruginosa (A5007).; format: functional; outline: as §1
Pseudomonas aeruginosa [21] = experiment: In vitro activity against Pseudomonas aeruginosa (BMH10); format: functional; outline: as §1
Pseudomonas aeruginosa [22] = experiment: In vitro activity against Pseudomonas aeruginosa (K799/WT).; format: functional; outline: as §1
Staphylococcus aureus [23] = experiment: In vitro activity against Staphylococcus aureus(45); format: functional; outline: as §1
Staphylococcus aureus [24] = experiment: In vitro activity against Staphylococcus aureus (A5177); format: functional; outline: as §1
Staphylococcus aureus [25] = experiment: In vitro activity against Staphylococcus aureus(ATCC 6538P); format: functional; outline: as §1
Staphylococcus aureus [26] = experiment: In vitro activity against Staphylococcus aureus(CMX 503A); format: functional; outline: as §1
Staphylococcus aureus [27] = experiment: In vitro activity against Staphylococcus aureus(CMX 553); format: functional; outline: as §1
Staphylococcus aureus [28] = experiment: In vitro activity against Staphylococcus aureus(CMX 686B); format: functional; outline: as §1
[29] = tested on: Staphylococcus epidermidis; experiment: In vitro activity against Staphylococcus epidermidis (3519); format: functional; outline: as §1
Streptococcus agalactiae = experiment: In vitro activity against Streptococcus agalactiae (CMX 508).; format: functional; outline: as §1
Staphylococcus aureus [30] = experiment: In vitro activity against Staphylococcus aureus(45 RAR2); format: functional; outline: as §1
Streptococcus equinus = experiment: In vitro activity against Streptococcus bovis (A5169).; format: functional; outline: as §1
Streptococcus pyogenes [31] = experiment: In vitro activity against Streptococcus pyogenes (2548 INDUC).; format: functional; outline: as §1
Streptococcus pyogenes [32] = experiment: In vitro activity against Streptococcus pyogenes(930 CONST).; format: functional; outline: as §1
Streptococcus pyogenes [33] = experiment: In vitro activity against Streptococcus pyogenes (EES61); format: functional; outline: as §1
[34] = Solubility in aqueous media 0.15 N sulfate, pH 5.4; format: physicochemical; conditions: read-out: S
Burkholderia cepacia = experiment: In vitro activity against Pseudomonas cepacia (296I); format: functional; outline: as §1

Work on `Cl.NC1CCN(c2nc3c(cc2F)c(=O)c(C(=O)O)cn3-c2ccc(F)cc2F)C1` (configuration not stated) yielded a solubility [1] of 8 µg/mL, a solubility [2] of 23.5 µg/mL and a solubility [3] of 16.3 µg/mL. The solubility [4] was 12.7 µg/mL, the solubility [5] was 12.2 µg/mL and the solubility [6] was 1.8 µg/mL. The solubility [7] was 1.7 µg/mL, the solubility [8] was 1.2 µg/mL and the MIC (Acinetobacter sp.) was 0.05 µg/mL. The MIC (Enterococcus faecium) was 0.2 µg/mL, the MIC (Escherichia coli [9]) was 0.2 µg/mL and the MIC (Escherichia coli [10]) was 0.02 µg/mL. The MIC (Escherichia coli [11]) was 0.02 µg/mL, the MIC (Escherichia coli [12]) was 0.01 µg/mL and the MIC (Escherichia coli [13]) was 0.02 µg/mL. The MIC (Klebsiella aerogenes) was 0.1 µg/mL, the MIC (Klebsiella pneumoniae) was 0.02 µg/mL and the MIC (Micrococcus luteus [14]) was 0.78 µg/mL. The MIC (Micrococcus luteus [15]) was 1.56 µg/mL, the ED50 (Mus musculus [16]) was 1.2 mg/kg and the ED50 (Mus musculus [17]) was 0.2 mg/kg. The ED50 (Mus musculus [18]) was 0.4 mg/kg, the ED50 (Mus musculus [19]) was > 25 mg/kg and the MIC (Providencia stuartii) was 1.56 µg/mL. It also gave an MIC (Pseudomonas aeruginosa [20]) of 0.2 µg/mL, an MIC (Pseudomonas aeruginosa [21]) of 0.1 µg/mL and an MIC (Pseudomonas aeruginosa [22]) of 0.1 µg/mL. It also gave an MIC (Staphylococcus aureus [23]) of 0.1 µg/mL, an MIC (Staphylococcus aureus [24]) of 0.05 µg/mL and an MIC (Staphylococcus aureus [25]) of 0.02 µg/mL. The MIC (Staphylococcus aureus [26]) was 0.05 µg/mL, the MIC (Staphylococcus aureus [27]) was 0.05 µg/mL and the MIC (Staphylococcus aureus [28]) was 0.05 µg/mL. For the same molecule, the MIC [29] was 0.05 µg/mL, the MIC (Streptococcus agalactiae) was 0.39 µg/mL and the MIC (Staphylococcus aureus [30]) was 0.1 µg/mL. The MIC (Streptococcus equinus) was 0.2 µg/mL, the MIC (Streptococcus pyogenes [31]) was 0.2 µg/mL and the MIC (Streptococcus pyogenes [32]) was 0.2 µg/mL. For the same molecule, the MIC (Streptococcus pyogenes [33]) was 0.2 µg/mL, the solubility [34] was 6.5 µg/mL and the MIC (Burkholderia cepacia) was 6.2 µg/mL.

From ChEMBL document CHEMBL1124180, “Asymmetric synthesis and properties of the enantiomers of the antibacterial agent 7-(3-aminopyrrolidin-1-yl)-1-(2,4-difluorophenyl)-1,4-dihydro-6- fluoro-4-oxo-1,8-naphthyridine-3-carboxylic acid hydrochloride” (J Med Chem, 1988)
